Reference: ChEMBL document CHEMBL1921794, “Synthesis and in vitro evaluation of analogues of avocado-produced toxin (+)-(R)-persin in human breast cancer cells” (Bioorg Med Chem, 2011)

Tests used:
MCF-10A = experiment: Cytotoxicity against ER, BimL and BimS deficient human MCF10A cells expressing wild type p53, BimEL assessed as growth inhibition after 24 hrs by MTS assay; type: cell-based
Procedure, shortened: (§1)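 Cell lines were obtained from ATCC, plated in 96-well plates, and exposed in triplicate to drug or vehicle for 24 h. Viability was measured by MTS absorbance at 490 nm, taken as a percentage of solvent-treated controls, and IC50 was derived.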

MCF7 [1] = experiment: Cytotoxicity against human MCF7 cells expressing ER, wild type p53, BimEL, BimL and BimS assessed as growth inhibition after 24 hrs by MTS assay; type: functional, cell-based; conditions: MCF7, 24 h
Procedure, shortened: (§2)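 ATCC breast cancer cells kept in RPMI-1640 with 5% FCS, insulin and glutamine under standard conditions. Cells in 96-well plates were treated in triplicate for 24 h with drug or vehicle. MTS viability was read as absorbance at 490 nm, expressed as a percentage of solvent controls, and IC50 was derived.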

OVCAR-3 = experiment: Cytotoxicity against BimEL, BimL and BimS deficient human OVCAR3 cells expressing p53 mutant assessed as growth inhibition after 24 hrs by MTS assay; type: functional, cell-based; conditions: OVCAR-3, 24 h; procedure, shortened: as §1
Hs-578T = experiment: Cytotoxicity against ER, BimEL, BimL and BimS deficient human Hs578T cells expressing p53 mutant assessed as growth inhibition after 24 hrs by MTS assay; type: functional, cell-based; procedure, shortened: as §2
IGROV-1 = experiment: Cytotoxicity against human IGROV1 cells expressing p53 mutant, BimEL, BimL and BimS assessed as growth inhibition after 24 hrs by MTS assay; type: functional, cell-based; conditions: IGROV-1, 24 h; procedure, shortened: as §1
MDA-MB-468 = experiment: Cytotoxicity against ER deficient human MDA-MB-468 cells expressing p53 mutant, BimEL, BimL and BimS assessed as growth inhibition after 24 hrs by MTS assay; type: functional, cell-based; conditions: MDA-MB-468, 24 h; procedure, shortened: as §2
T47D = experiment: Cytotoxicity against BimL, BimS deficient human T47D cells expressing ER, p53 mutant, BimEL assessed as growth inhibition after 24 hrs by MTS assay; type: functional, cell-based; procedure, shortened: as §2
PC-3 = experiment: Cytotoxicity against AR and BimS deficient human PC3 cells expressing p53 mutant, BimEL, BimL assessed as growth inhibition after 24 hrs by MTS assay; type: functional, cell-based; conditions: PC-3, 24 h; procedure, shortened: as §1
MDA-MB-231 = experiment: Cytotoxicity against ER, BimEL, BimL and BimS deficient human MDA-MB-231 cells expressing p53 mutant assessed as growth inhibition after 24 hrs by MTS assay; type: functional, cell-based; conditions: MDA-MB-231, 24 h; procedure, shortened: as §2
SK-BR-3 = experiment: Cytotoxicity against ER deficient human SKBR3 cells expressing p53 mutant, BimEL, BimL and BimS assessed as growth inhibition after 24 hrs by MTS assay; type: functional, cell-based; conditions: SK-BR-3, 24 h; procedure, shortened: as §2
MCF7 [2] = experiment: Cytotoxicity against human MCF7 cells expressing ER assessed as growth inhibition after 24 hrs by MTS assay; type: functional, cell-based; conditions: MCF7, 24 h; procedure, shortened: as §2
MDA-MB-157 = experiment: Cytotoxicity against ER, BimL and BimS deficient human MDA-MB-157 cells expressing p53 mutant, BimEL assessed as growth inhibition after 24 hrs by MTS assay; type: functional, cell-based; conditions: MDA-MB-157, 24 h; procedure, shortened: as §2
LNCaP = experiment: Cytotoxicity against human LNCAP cells expressing AR, wild type p53, BimEL, BimL and BimS assessed as growth inhibition after 24 hrs by MTS assay; type: functional, cell-based; procedure, shortened: as §1

`CCCCCCCCCCCCCCCCCC(=O)C[C@@H](O)COC(C)=O` was tested, and the IC50 (MCF-10A) was greater than 39 µM, the IC50 (MCF7 [1]) was 18.2 µM and the IC50 (OVCAR-3) was greater than 39 µM. It also gave an IC50 (Hs-578T) greater than 39 µM, an IC50 (IGROV-1) greater than 39 µM and an IC50 (MDA-MB-468) greater than 39 µM. It also gave an IC50 (T47D) of 20.7 µM, an IC50 (PC-3) greater than 39 µM and an IC50 (MDA-MB-231) greater than 39 µM. The IC50 (SK-BR-3) was greater than 39 µM, the IC50 (MCF7 [2]) was 17.1 µM and the IC50 (MDA-MB-157) was greater than 39 µM. For the same compound, the IC50 (LNCaP) was greater than 39 µM.
In the case of `CCCCCCC(=O)C[C@@H](O)COC(C)=O`, the IC50 (MCF7 [2]) is reported as greater than 65 µM.
In the case of `CCCCC/C=C\C/C=C\CCCCCCCC(=O)C[C@@H](O)COC(=O)c1ccccc1`, the IC50 (MCF7 [2]) is reported as 27 µM.
With `CCCCC/C=C\C/C=C\CCCCCCCC(=O)C[C@H](COC(=O)c1ccccc1)OC(=O)c1ccccc1` the IC50 (MCF7 [2]) was greater than 27 µM.
`CCCCC/C=C\C/C=C\CCCCCCCC(=O)C[C@@H](O)COC(=O)c1ccc(Br)cc1` was tested, and the IC50 (MCF7 [2]) was 23.8 µM.
Work on `CCCCC/C=C\C/C=C\CCCCCCCC(=O)C[C@H](COC(=O)c1ccc(Br)cc1)OC(=O)c1ccc(Br)cc1` yielded an IC50 (MCF7 [2]) greater than 21 µM.
In the case of `CCCCC/C=C\C/C=C\CCCCCCCC(=O)/C=C/COC(=O)c1ccc([N+](=O)[O-])cc1`, the IC50 (MCF7 [2]) is reported as greater than 32 µM.
`CCCCC/C=C\C/C=C\CCCCCCCC(=O)C[C@H](COC(=O)c1ccc([N+](=O)[O-])cc1)OC(=O)c1ccc([N+](=O)[O-])cc1` gave an IC50 (MCF7 [2]) greater than 24 µM.
`CCCCC/C=C\C/C=C\CCCCCCCC(=O)C[C@@H](O)COC(=O)c1ccncc1` was tested, and the IC50 (MCF7 [2]) was 20.1 µM.
`CCCCCCCCCCCCCCCCCC(=O)C(C)(C)[C@@H](O)COC(C)=O` gave an IC50 (MCF7 [2]) of 29 µM.
Compound `CCCCC/C=C\C/C=C\CCCCCCCC(=O)C[C@@H](O)COC(C)=O` has an IC50 (MCF-10A) greater than 39 µM, an IC50 (MCF7 [1]) of 15.1 µM and an IC50 (OVCAR-3) of 27.9 µM. For the same compound, the IC50 (Hs-578T) was 32.1 µM, the IC50 (IGROV-1) was 15.6 µM and the IC50 (MDA-MB-468) was 25 µM. For the same compound, the IC50 (T47D) was 30.3 µM, the IC50 (PC-3) was 30 µM and the IC50 (MDA-MB-231) was greater than 39 µM. For the same compound, the IC50 (SK-BR-3) was 19.7 µM, the IC50 (MCF7 [2]) was 15.1 µM and the IC50 (MDA-MB-157) was 12.8 µM. It also gave an IC50 (LNCaP) of 22 µM.
